Measured values gathered from unrelated publications.

For Cc1cccc(/C=C/C(=O)Nc2cccc(-c3ccnc(N4CCC(CO)CC4)c3)c2)c1, the inhibition was 52.9% (A549; cell growth or viability, MTT; 5 µM).
O=C(NC(=S)Nc1cccc(O)c1)c1ccco1 has an IC50 of 480 nM (Leishmania donovani; parasite growth, resazurin; promastigote).
For O=C1O[C@H]([C@@H](O)CO)C(O)=C1O, the IC50 was 350000 nM (ABTS scavenging).
The IC50 of O=C(NC(=S)Nc1ccccn1)c1ccco1 is reported as 2300 nM (Leishmania donovani; parasite growth, resazurin; promastigote).
With C=CC(=O)NC1CCN(c2ncc3ncnc(Nc4ccc(Oc5ccc6c(c5)ncn6C)c(C)c4)c3n2)CC1 the EC50 was 38 nM (NCI-H2170; cell growth or viability).
For CCCCCCCCCCCCCCCCOP(=O)([O-])OCC[N+](C)(C)C, the IC50 was 1970 nM (Leishmania donovani; parasite growth, resazurin; promastigote).
The IC50 of Cc1c(C)c2c(c(C)c1O)CCC(C)(C(=O)O)O2 (stereo not shown) is reported as 160000 nM (ABTS scavenging).
The IC50 of O=C(NC(=S)Nc1ccccc1O)c1ccco1 is reported as 2460 nM (Leishmania donovani; parasite growth, resazurin; promastigote).
For CCCOc1ccc2c(C)c(CC)c(=O)oc2c1C, the viability was 26.3% (PC-3; cell growth or viability, MTT; 250 µg/mL).
The viability of COc1cccc2c1C(=O)c1c(O)c3c(c(O)c1C2=O)C[C@@](O)(C(=O)CO)C[C@@H]3O[C@H]1C[C@H](N)[C@H](O)[C@H](C)O1 is reported as 38.2% (A549; cell growth or viability, MTT; 25 µg/mL, 48 h, serum-free).
Cc1c(Cc2ccccc2)c(=O)oc2c(C)c(OCC(=O)NN=Cc3ccc(Cl)cc3)ccc12 gave a viability of 29% (PC-3; cell growth or viability, MTT; 250 µg/mL).
O=C1O[C@H]([C@@H](O)CO)C(O)=C1O gave an IC50 of 11300 nM (ABTS scavenging, absorbance; 30 min).
C=CCNC(=S)NNC(=O)COc1ccc2c(C)c(CC)c(=O)oc2c1C has a viability of 99.9% (PC-3; cell growth or viability, MTT; 31.25 µg/mL).
The IC50 of O=C(NC(=S)Nc1ccccn1)c1cccs1 is reported as 1260 nM (Leishmania donovani; parasite growth, resazurin; promastigote).
With Cc1c(Cc2ccccc2)c(=O)oc2c(C)c(OCC(=O)NN=Cc3ccco3)ccc12 the viability was 11.1% (PC-3; cell growth or viability, MTT; 250 µg/mL).
O=C(C=Cc1ccccc1)Nc1cccc(-c2ccnc(N3CCC(O)CC3)c2)c1 has an inhibition of 54.8% (A549; cell growth or viability, MTT; 5 µM).
